The record followed here is ChEMBL document CHEMBL1148464, “Cytotoxic activity of metal complexes of biogenic polyamines: polynuclear platinum(II) chelates” (J Med Chem, 2004).

Holding throughout (format): functional, cell-based
For one experiment, the system named is THP-1. Nature of the experiment: Cytotoxic potency against human THP-1 cell line expressed as inhibitory concentration. The procedure, abridged: (§1)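 Suspension cultures in RPMI-1640 with 25 mM HEPES and 10% FCS, seeded at 3 × 10^5 cells/mL; drug (5–150 µM) added 24 h later, 37 °C. IC50 taken from dose-response curves after 72 h exposure, counting irreversible effects only (drug washed out, 3 further days). Read-out by Trypan blue exclusion, MTT (4 h, 570 nm) and Alamar blue (8 h, 570/600 nm); triplicate.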

Another experiment has as its system HSC-3. Briefly: Cytotoxic potency against human HSC-3 cell line expressed as inhibitory concentration. In short, it runs like this: (§2)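 Adherent cells grown in high-glucose DMEM with 10% FCS, harvested with trypsin/EDTA. Seeded at 3 × 10^5 cells/mL; drug at 5–150 µM added after 24 h, 37 °C. IC50 derived from 72 h exposure dose-response curves; only effects persisting 3 days after drug removal reported. Trypan blue counts plus MTT and Alamar blue viability readouts, triplicate.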

In the next experiment the test system is L132. Nature of the experiment: Cytotoxic potency against human L-132 cell line expressed as inhibitory concentration. In short, it runs like this: as §2
A further experiment relates to HeLa. Nature of the experiment: Cytotoxic potency against human HeLa cell line expressed as inhibitory concentration. The procedure, abridged: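 Monolayers in high-glucose DMEM with 10% FCS, harvested with an EDTA/PBS dissociation medium. Plated at 3 × 10^5 cells/mL, dosed 24 h later with 5–150 µM at 37 °C. IC50 from 72 h dose-response curves, irreversible effects only (3-day drug-free recovery). Measured by Trypan blue exclusion, MTT (570 nm) and Alamar blue (570/600 nm) assays, in triplicate.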

A further experiment deals with MOLT-3. Nature of the experiment: Cytotoxic potency against human MOLT-3 cell line expressed as inhibitory concentration. In short, it runs like this: as §1

Turning to CISPLATIN, the concentration for half-maximal inhibition (IC50) amounted to 2 µM in the experiment with THP-1; 7 µM in the experiment with HSC-3; 2 µM in the experiment on L132; 2 µM in the experiment with HeLa; 4 µM with MOLT-3.
On to CARBOPLATIN, for which, in the experiment on HSC-3, the concentration for half-maximal inhibition (IC50) turned out to be 3 µM.
